The record followed here is ChEMBL document CHEMBL3612030 (Eur J Med Chem, 2015).

The source made the active and inactive calls. The calls are words filed in the database; no cut-off is given here. A value given as a limit tells only on which side of the number the result lay.

For assay [1], the target named is T1, Polyunsaturated fatty acid 5-lipoxygenase (Homo sapiens, UniProt P09917).
T1 sequence (P09917 whole entry): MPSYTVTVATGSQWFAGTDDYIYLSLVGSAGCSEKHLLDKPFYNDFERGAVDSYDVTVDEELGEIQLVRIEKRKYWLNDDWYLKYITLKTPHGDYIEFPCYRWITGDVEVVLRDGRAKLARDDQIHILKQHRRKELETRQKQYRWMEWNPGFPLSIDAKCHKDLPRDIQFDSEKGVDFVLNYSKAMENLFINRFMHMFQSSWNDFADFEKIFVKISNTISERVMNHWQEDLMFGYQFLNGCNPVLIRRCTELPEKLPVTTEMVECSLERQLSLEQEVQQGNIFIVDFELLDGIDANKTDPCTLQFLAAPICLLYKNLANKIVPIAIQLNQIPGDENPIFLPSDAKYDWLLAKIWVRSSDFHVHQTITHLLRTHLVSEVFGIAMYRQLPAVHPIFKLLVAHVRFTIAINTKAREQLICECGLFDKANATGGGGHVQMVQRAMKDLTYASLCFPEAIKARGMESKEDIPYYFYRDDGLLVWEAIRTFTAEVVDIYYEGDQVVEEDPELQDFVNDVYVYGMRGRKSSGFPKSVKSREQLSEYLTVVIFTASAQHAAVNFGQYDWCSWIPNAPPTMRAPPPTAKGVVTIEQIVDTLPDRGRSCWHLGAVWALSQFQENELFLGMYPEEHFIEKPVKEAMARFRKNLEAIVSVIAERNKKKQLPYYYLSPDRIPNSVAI
Nature of the assay: Inhibition of human 5-LOX expressed in Escherichia coli Bl21 (DE3) assessed as reduction in LTB4 and 5-H(P)ETE) formation pre-incubated for 10 mins before arachidonic acid substrate addition by RP-HPLC method. The procedure, abridged: (§1)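 Human 5-LO expressed from pT3-5LO in E. coli BL21(DE3) and semi-purified on ATP-agarose. Diluted in PBS with 1 mM EDTA and 1 mM ATP, pre-incubated with compound 10 min at 4 °C, then warmed 30 s at 37 °C. Reaction started with 2 mM CaCl2 plus 20 µM arachidonic acid, run 10 min at 37 °C and stopped with ice-cold methanol. All-trans LTB4 isomers and 5-H(P)ETE measured by RP-HPLC. 3–4 independent experiments.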

Assay [2] deals with T2, Polyunsaturated fatty acid 5-lipoxygenase (Homo sapiens) (UniProt P09917).
T2 sequence (whole entry): T1 sequence (P09917 whole entry)
Nature of the assay: Inhibition of human 5-LOX expressed in Escherichia coli Bl21 (DE3) assessed as remaining enzyme activity by measuring LTB4 and 5-H(P)ETE) formation at 10 uM pre-incubated for 10 mins before arachidonic acid substrate addition by RP-HPLC method. The procedure, abridged:
as §1

Assay [3] has as its target T1, Polyunsaturated fatty acid 5-lipoxygenase. Nature of the assay: Inhibition of 5-LOX in human neutrophils assessed as reduction in LTB4 and 5-H(P)ETE) formation pre-incubated for 15 mins before A23187 and arachidonic acid substrate addition by RP-HPLC method. The method in brief:
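Freshly isolated neutrophils (1 × 10^7/mL) pre-incubated with compound for 15 min at 37 °C. LTB4, its all-trans isomers and 5-H(P)ETE extracted and quantified by HPLC; cysteinyl-LTs and LTB4 oxidation products not measured. Mean ± S.E.M. of 3–4 independent experiments.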

The target of assay [4] is T2, Polyunsaturated fatty acid 5-lipoxygenase (Homo sapiens). Nature of the assay: Inhibition of 5-LOX in human neutrophils assessed as remaining enzyme activity by measuring LTB4 and 5-H(P)ETE) formation at 10 uM pre-incubated for 15 mins before A23187 and arachidonic acid substrate addition by RP-HPLC method. The procedure, abridged: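 Freshly isolated neutrophils (1 × 10^7/mL) pre-incubated with compound for 15 min at 37 °C. Stimulated with 2.5 µM A23187 plus 20 µM arachidonic acid for 10 min at 37 °C, then stopped with methanol. LTB4, its all-trans isomers and 5-H(P)ETE extracted and quantified by HPLC; cysteinyl-LTs and LTB4 oxidation products not measured. Mean ± S.E.M. of 3–4 independent experiments.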

The subject of the next assay is U-937. Nature of the assay: Cytotoxicity against human U937 cells assessed as reduction in viability incubated for 24 hrs by MTT assay. Format: cell-based. The note with it: U-937, 24 h. The method in brief: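 U937 cells grown in RPMI 1640 with 10% FBS, […] and penicillin/streptomycin at 37 °C under 5% CO2. Seeded at 1 × 10^6/mL and exposed to 3 concentrations for 24 h. MTT added at one-tenth culture volume for 4 h, then acidic isopropanol. Read at 570 nm minus 630-690 nm background. Untreated cells (RPMI + DMSO) = 100% viability. EC50 = concentration halving MTT reduction. 3–4 independent experiments, mean ± S.E.M.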
(In general: Tetrazolium dyes change colour on reduction, which living cells bring about.)

Assay [5] deals with T2, Polyunsaturated fatty acid 5-lipoxygenase (Homo sapiens). Nature of the assay: Inhibition of human 5-LOX expressed in HEK293 cells without FLAP expression assessed as reduction in LTB4 and 5-H(P)ETE) formation at 1 uM pre-incubated for 10 mins before arachidonic acid substrate addition by RP-HPLC method. It is filed as cell-based. The procedure, abridged:
(§2)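 Stably transfected HEK 293 cells expressing 5-LO alone or 5-LO plus FLAP, 1 × 10^6 cells in 1 mL PBS with 0.1% glucose and 1 mM CaCl2. Pre-incubated with compound 10 min at 37 °C, then stimulated with 2.5 µM A23187 plus 2 µM arachidonic acid for 10 min at 37 °C. Stopped with methanol; all-trans LTB4 isomers and 5-H(P)ETE extracted and measured by HPLC.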

Assay [6] has the same target. Nature of the assay: Inhibition of human 5-LOX expressed in HEK293 cells co-expressing FLAP assessed as reduction in LTB4 and 5-H(P)ETE) formation at 1 uM pre-incubated for 10 mins before arachidonic acid substrate addition by RP-HPLC method. It is filed as cell-based. The procedure, abridged: as §2

By IC50 is commonly meant the midpoint of a concentration-inhibition curve. By EC50 is commonly meant the concentration that produces a half-maximal response. For `CC(=O)Oc1ccc(/C=C/C(=O)NCCc2cn(CCCO)nn2)cc1OC(C)=O`, the IC50 in assay [1] and in assay [3] was greater than 10 µM each time. Moreover, the Activity in assay [2] was 53.6%; in assay [4], 104%. The EC50 in the assay on U-937 turned out to be 10.3 µM.

For the molecule `C#CCCCCOC(=O)/C=C/c1ccc(OC(C)=O)c(OC(C)=O)c1`, the IC50 is greater than 10 µM in assay [1] and 0.92 µM in assay [3].

On to `C#CCCOC(=O)/C=C/c1ccc(F)c(F)c1`, for which the IC50 in assay [1] and in assay [3] was greater than 10 µM throughout. The Activity in assay [2] amounted to 52.6%; in assay [4] it was 88.2%.

In the case of `CC(=O)Oc1ccc(/C=C/C(=O)OCCCn2cc(CCO)nn2)cc1OC(C)=O`, the IC50 in assay [1] was 7.6 µM; in assay [3] it was greater than 10 µM.

`CC(=O)Oc1ccc(/C=C/C(=O)OCCCCc2cn(CCCO)nn2)cc1OC(C)=O`: the IC50 is 7.6 µM in assay [1] and 6.1 µM in assay [3].

Consider `C#CCCCCCOC(=O)/C=C/c1ccc(OC(C)=O)c(OC(C)=O)c1`, for which the figures for the IC50 in assay [1] and in assay [3] were greater than 10 µM and 0.47 µM, respectively.

In the case of `O=C(/C=C/c1ccc(F)c(F)c1)OCCc1cn(CCCO)nn1`, the IC50 in assay [1] and in assay [3] was greater than 10 µM each time. The Activity is 90.3% in assay [2] and 101% in assay [4]. The EC50 in the assay on U-937 was 5.1 µM.

In the case of `C#CCCCCCCCCOC(=O)/C=C/c1ccc(OC(C)=O)c(OC(C)=O)c1`, the IC50 is greater than 10 µM in assay [1] and 0.18 µM in assay [3].

On to `CC(=O)Oc1ccc(/C=C/C(=O)OCCc2cn(CCCOC(=O)C3(C)CCc4c(C)c(OC(C)=O)c(C)c(C)c4O3)nn2)cc1OC(C)=O` (configuration not stated), for which the IC50 in assay [1] is greater than 10 µM; in assay [3] it was 0.16 µM. The EC50 in the assay on U-937 came to 10.1 µM. Moreover, the inhibition entry in assay [5] and in assay [6] was “Active” each time.

As to `CC(=O)Oc1ccc(/C=C/C(=O)O)cc1OC(C)=O`, the IC50 in assay [1] and in assay [3] was greater than 10 µM in each case. The values for the Activity in assay [2] and in assay [4] were 90.3% and 84.7%, respectively.

Regarding `C#CCCOC(=O)/C=C/c1ccc(OC(C)=O)c(OC(C)=O)c1`, the IC50 in assay [1] is greater than 10 µM; in assay [3], 1.8 µM. Moreover, the EC50 with U-937 was determined as 9.8 µM. Also, in assay [5], the inhibition entry was “Active”.

`CC(=O)Oc1ccc(/C=C/C(=O)OCCCN=[N+]=[N-])cc1OC(C)=O`: the figures for the concentration for half-maximal inhibition (IC50) in assay [1] and in assay [3] were greater than 10 µM and 1.3 µM, respectively.

For the molecule `CC(=O)Oc1c(C)c(C)c2c(c1C)CCC(C)(C(=O)OCCCN=[N+]=[N-])O2` (configuration not stated), the IC50 in assay [1] is greater than 10 µM; in assay [3], 2.6 µM.

`O=C(O)/C=C/c1ccc(O)c(O)c1` [CAFFEIC ACID]: the EC50 in the assay on U-937 was 9.9 µM.

Take `CC(=O)Oc1ccc(/C=C/C(=O)OCCCCCCCCc2cn(CCCO)nn2)cc1OC(C)=O`: the IC50 in assay [1] is 3.2 µM; in assay [3] it was 0.2 µM. Moreover, the EC50 in the assay with U-937 came to 10.2 µM.

On to `C#CCCNC(=O)/C=C/c1ccc(OC(C)=O)c(OC(C)=O)c1`, for which the IC50 in assay [1] was greater than 10 µM; in assay [3] it was 8.23 µM.

As to `CC(=O)Oc1ccc(/C=C/C(=O)OCCCn2cc(CCOC(=O)/C=C/c3ccc(OC(C)=O)c(OC(C)=O)c3)nn2)cc1OC(C)=O`, the IC50 was greater than 10 µM in assay [1] and 0.6 µM in assay [3]. Besides, in the assay with U-937, the EC50 was found to be 9.6 µM. Moreover, the inhibition result in assay [5] and in assay [6] was “Active” throughout.
